# Measured values reported in ChEMBL document CHEMBL4311956, “A Qualified Success: Discovery of a New Series of ATAD2 Bromodomain Inhibitors with a Novel Binding Mode Using High-Throughput Screening and Hit Qualification” (J Med Chem, 2019).
# Experiments:
# [1] = species: Homo sapiens; assay: Selectivity ratio, ratio of inhibition of BRPF3 (unknown origin) to Displacement of biotinylated H4 peptide from ATAD2B bromodomain (unknown origin) by TR-FRET assay
# [2] = species: Homo sapiens; assay: Selectivity ratio, ratio of displacement of Alexa Fluor 647 labelled ligand from His6-tagged BRD4 BD2 (1 to 477 residues)/BD1 Y97A mutant (unknown origin) to displacement of SGRG-K(Ac)-GG-K(Ac)-GLG-K(Ac)-GGAKRHRKV-biotin) from His6/FLAG-tagged TEV fused ATAD2 bromodomain (981 to 1121 residues) expressed in Escherichia coli BL21(DE3) cells
# [3] = species: Homo sapiens; assay: Selectivity ratio, ratio of inhibition of CECR2 (unknown origin) to displacement of SGRG-K(Ac)-GG-K(Ac)-GLG-K(Ac)-GGAKRHRKV-biotin) from His6/FLAG-tagged TEV fused ATAD2 bromodomain (981 to 1121 residues) expressed in Escherichia coli BL21(DE3) cells
# [4] = biological target: Bromodomain and PHD finger-containing protein 3 (Homo sapiens, UniProt Q9ULD4); assay: Inhibition of BRPF3 (unknown origin) by TR-FRET assay
# Chain of Bromodomain and PHD finger-containing protein 3 (Q9ULD4 whole entry, the tested form may be a part): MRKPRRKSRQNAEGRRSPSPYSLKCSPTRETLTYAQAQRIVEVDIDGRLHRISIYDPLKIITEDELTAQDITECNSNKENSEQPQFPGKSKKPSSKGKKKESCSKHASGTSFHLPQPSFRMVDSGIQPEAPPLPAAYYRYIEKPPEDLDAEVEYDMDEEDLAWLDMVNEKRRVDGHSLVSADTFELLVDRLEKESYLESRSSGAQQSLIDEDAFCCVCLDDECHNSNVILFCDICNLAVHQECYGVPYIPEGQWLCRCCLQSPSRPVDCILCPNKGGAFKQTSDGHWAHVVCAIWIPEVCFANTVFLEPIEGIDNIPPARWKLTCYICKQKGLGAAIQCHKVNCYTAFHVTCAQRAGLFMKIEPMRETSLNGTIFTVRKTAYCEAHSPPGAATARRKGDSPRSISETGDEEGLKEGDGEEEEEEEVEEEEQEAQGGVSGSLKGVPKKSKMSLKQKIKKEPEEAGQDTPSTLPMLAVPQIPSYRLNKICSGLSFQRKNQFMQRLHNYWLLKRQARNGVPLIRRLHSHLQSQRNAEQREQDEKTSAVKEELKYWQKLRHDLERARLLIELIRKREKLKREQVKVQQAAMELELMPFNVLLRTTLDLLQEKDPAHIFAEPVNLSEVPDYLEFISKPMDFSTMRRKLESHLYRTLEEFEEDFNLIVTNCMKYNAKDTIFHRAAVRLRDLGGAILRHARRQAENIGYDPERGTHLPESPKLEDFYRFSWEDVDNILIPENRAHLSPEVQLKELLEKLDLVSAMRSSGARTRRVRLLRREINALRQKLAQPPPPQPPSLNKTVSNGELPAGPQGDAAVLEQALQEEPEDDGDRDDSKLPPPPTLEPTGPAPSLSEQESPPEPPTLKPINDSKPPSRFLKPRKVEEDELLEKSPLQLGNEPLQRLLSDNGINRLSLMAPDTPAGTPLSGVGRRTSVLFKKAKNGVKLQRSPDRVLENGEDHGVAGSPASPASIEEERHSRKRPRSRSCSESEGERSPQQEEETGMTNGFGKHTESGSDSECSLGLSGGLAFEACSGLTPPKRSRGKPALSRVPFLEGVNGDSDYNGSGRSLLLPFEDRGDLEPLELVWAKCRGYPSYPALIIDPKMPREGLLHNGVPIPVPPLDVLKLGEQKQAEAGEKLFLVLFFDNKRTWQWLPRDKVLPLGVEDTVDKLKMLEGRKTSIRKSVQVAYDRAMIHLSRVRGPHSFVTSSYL
# [5] = biological target: Bromodomain-containing protein 4 (Homo sapiens, UniProt O60885, Y390A); assay: Displacement of Alexa Fluor 647 labelled ligand from His6-tagged BRD4 BD1 (1 to 477 residues)/BD2 Y390A mutant (unknown origin) after 30 mins by TR-FRET assay
# In short: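 BET selectivity by TR-FRET fluoroligand displacement. Uses tandem BET bromodomain constructs carrying a mutation in the non-assayed bromodomain.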
# [6] = biological target: Nucleosome-remodeling factor subunit BPTF (Homo sapiens, UniProt Q12830); assay: Inhibition of BPTF (unknown origin) by TR-FRET assay
# [7] = biological target: Peregrin (Homo sapiens, UniProt P55201); assay: Inhibition of BRPF1 (unknown origin) by TR-FRET assay
# [8] = biological target: Bromodomain-containing protein 9 (Homo sapiens, UniProt Q9H8M2); assay: Inhibition of BRD9 (unknown origin) by TR-FRET assay
# Chain of Bromodomain-containing protein 9 (Q9H8M2 whole entry): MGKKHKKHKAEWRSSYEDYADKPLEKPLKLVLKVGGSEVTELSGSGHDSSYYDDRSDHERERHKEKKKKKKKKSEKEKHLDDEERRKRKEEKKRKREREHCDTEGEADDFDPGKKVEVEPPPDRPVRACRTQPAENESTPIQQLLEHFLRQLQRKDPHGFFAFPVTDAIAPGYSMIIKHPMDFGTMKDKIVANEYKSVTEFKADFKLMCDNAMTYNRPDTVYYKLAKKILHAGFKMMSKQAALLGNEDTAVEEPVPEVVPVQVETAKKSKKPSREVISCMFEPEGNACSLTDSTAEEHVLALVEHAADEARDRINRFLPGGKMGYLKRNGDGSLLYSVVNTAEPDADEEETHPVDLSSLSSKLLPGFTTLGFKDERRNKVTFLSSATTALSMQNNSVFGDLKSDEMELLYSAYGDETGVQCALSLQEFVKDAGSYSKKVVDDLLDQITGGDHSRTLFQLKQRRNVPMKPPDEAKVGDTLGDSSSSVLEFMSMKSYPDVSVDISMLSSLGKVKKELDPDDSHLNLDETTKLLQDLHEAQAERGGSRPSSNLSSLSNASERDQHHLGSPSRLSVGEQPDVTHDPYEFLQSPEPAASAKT
# [9] = species: Homo sapiens; assay: Selectivity ratio, ratio of inhibition of CECR2 (unknown origin) to Displacement of biotinylated H4 peptide from ATAD2B bromodomain (unknown origin) by TR-FRET assay
# [10] = biological target: Transcription initiation factor TFIID subunit 1 (Homo sapiens, UniProt P21675); assay: Inhibition of TAF1 BD2 (unknown origin) by TR-FRET assay
# [11] = biological target: Chromatin remodeling regulator CECR2 (Homo sapiens, UniProt Q9BXF3); assay: Inhibition of CECR2 (unknown origin) by TR-FRET assay
# Chain of Chromatin remodeling regulator CECR2 (Q9BXF3 whole entry): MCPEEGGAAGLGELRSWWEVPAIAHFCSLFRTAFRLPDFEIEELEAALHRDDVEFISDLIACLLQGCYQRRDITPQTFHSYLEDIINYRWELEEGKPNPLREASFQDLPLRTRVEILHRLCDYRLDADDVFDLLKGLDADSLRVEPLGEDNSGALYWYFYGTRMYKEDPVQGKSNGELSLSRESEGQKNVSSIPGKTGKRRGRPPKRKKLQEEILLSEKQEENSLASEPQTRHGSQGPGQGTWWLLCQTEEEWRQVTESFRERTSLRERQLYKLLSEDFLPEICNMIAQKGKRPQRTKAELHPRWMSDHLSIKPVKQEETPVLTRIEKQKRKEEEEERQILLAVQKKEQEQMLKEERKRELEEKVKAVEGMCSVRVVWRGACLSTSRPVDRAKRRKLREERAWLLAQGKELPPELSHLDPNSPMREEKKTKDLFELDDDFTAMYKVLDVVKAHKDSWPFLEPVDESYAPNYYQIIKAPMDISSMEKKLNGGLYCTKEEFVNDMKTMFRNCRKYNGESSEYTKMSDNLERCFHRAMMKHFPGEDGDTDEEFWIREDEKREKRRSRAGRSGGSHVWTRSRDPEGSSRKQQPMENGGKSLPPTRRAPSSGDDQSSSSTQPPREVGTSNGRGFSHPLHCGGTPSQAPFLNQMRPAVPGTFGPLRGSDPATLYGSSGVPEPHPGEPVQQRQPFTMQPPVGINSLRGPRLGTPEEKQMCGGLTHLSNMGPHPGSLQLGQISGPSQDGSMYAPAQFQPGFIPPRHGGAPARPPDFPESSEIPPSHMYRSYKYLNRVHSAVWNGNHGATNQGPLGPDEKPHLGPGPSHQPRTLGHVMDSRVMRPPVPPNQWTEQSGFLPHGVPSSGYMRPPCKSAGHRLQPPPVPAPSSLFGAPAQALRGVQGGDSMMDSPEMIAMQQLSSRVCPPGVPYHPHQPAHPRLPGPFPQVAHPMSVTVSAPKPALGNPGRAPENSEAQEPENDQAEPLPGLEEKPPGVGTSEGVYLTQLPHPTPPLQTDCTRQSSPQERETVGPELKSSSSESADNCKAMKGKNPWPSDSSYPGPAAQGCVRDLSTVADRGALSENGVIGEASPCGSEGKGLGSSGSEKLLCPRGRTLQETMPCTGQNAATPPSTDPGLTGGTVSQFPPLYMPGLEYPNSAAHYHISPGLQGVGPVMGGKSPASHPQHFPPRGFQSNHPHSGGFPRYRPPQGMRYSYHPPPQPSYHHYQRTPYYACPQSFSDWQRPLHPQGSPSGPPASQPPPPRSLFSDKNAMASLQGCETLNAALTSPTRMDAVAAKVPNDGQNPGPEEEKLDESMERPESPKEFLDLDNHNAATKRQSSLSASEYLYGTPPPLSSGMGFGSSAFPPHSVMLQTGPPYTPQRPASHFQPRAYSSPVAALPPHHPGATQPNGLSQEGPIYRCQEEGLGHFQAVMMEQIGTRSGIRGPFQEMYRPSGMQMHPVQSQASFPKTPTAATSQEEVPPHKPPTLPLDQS
# [12] = biological target: Bromodomain-containing protein 7 (Homo sapiens, UniProt Q9NPI1); assay: Inhibition of BRD7 (unknown origin) by TR-FRET assay
# Chain of Bromodomain-containing protein 7 (Q9NPI1 whole entry, the tested form may be a part): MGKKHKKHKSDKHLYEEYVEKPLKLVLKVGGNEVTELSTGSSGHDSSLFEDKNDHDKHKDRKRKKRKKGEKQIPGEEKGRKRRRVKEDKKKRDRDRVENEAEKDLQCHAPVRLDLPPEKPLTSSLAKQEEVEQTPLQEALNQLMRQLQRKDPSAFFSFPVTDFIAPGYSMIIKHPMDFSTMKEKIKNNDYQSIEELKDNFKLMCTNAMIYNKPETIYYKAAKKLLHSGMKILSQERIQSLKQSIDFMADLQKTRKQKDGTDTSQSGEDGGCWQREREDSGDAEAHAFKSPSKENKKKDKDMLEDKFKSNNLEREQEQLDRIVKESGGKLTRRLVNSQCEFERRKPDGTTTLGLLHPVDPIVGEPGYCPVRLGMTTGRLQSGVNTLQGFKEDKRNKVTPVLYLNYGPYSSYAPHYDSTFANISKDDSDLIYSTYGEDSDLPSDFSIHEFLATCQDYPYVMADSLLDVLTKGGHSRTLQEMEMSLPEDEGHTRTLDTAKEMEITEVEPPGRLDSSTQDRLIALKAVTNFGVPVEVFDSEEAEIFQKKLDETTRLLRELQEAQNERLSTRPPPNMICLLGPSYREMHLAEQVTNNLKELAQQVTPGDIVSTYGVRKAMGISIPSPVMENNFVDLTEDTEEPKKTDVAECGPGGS
# [13] = biological target: T1, ATPase family AAA domain-containing protein 2 (Homo sapiens, UniProt Q6PL18); assay: Displacement of SGRG-K(Ac)-GG-K(Ac)-GLG-K(Ac)-GGAKRHRKV-biotin) from His6/FLAG-tagged TEV fused ATAD2 bromodomain (981 to 1121 residues) (unknown origin) expressed in Escherichia coli BL21(DE3) cells after 30 mins by TR-FRET assay
# T1 sequence (Q6PL18 whole entry): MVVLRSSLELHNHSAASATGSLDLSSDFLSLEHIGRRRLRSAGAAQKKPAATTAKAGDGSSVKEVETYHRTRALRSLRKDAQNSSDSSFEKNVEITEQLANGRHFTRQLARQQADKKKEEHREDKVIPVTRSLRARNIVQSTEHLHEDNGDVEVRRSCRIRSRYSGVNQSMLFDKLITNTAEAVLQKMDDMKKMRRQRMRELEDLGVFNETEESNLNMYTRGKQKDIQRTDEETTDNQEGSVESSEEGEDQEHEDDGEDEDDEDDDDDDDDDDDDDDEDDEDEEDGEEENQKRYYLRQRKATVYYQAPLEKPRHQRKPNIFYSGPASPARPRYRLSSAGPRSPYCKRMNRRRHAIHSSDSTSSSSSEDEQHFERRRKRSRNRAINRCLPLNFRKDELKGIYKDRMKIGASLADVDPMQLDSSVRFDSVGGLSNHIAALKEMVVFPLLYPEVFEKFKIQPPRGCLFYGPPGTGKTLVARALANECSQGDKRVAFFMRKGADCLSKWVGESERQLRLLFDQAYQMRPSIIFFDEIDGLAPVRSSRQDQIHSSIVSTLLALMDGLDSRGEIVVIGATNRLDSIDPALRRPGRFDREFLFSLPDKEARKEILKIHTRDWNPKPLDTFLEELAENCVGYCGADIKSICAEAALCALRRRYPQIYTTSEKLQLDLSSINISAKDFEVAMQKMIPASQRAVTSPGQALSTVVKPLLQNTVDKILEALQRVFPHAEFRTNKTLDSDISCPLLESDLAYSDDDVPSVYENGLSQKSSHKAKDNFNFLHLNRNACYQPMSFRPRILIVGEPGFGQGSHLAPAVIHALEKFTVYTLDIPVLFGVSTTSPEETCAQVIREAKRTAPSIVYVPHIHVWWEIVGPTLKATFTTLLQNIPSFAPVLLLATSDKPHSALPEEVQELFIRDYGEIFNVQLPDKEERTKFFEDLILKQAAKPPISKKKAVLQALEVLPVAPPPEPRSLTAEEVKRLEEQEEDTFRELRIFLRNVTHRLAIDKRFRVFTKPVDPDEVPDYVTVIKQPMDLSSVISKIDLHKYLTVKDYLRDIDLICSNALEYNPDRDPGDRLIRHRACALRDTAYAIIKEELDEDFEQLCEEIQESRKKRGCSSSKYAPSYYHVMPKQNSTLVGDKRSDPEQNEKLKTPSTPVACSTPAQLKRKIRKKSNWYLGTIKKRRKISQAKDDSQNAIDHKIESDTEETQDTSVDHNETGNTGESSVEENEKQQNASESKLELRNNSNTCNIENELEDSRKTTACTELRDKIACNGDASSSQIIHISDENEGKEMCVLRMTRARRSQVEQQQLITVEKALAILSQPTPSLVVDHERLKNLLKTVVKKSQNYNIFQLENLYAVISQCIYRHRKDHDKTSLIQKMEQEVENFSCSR
# [14] = species: Homo sapiens; assay: Selectivity ratio, ratio of inhibition of TAF1 BD2 (unknown origin) to displacement of SGRG-K(Ac)-GG-K(Ac)-GLG-K(Ac)-GGAKRHRKV-biotin) from His6/FLAG-tagged TEV fused ATAD2 bromodomain (981 to 1121 residues) expressed in Escherichia coli BL21(DE3) cells
compound,measurement,setting,value
CC1(C2CC2)NC(=O)N(CC(=O)Nc2ccc(Br)c(S(=O)(=O)N3CCCCC3)c2)C1=O (racemic),Selectivity ratio,[1],> 10
same,Selectivity ratio,[2],60
same,Selectivity ratio,[3],> 10
same,IC50,[4],10 µM
same,IC50,[5],50.1 µM
same,IC50,[6],63.1 µM
same,IC50,[7],> 100 µM
same,IC50,[8],> 50.1 µM
same,Selectivity ratio,[9],> 10
same,IC50,[10],3.98 µM
same,IC50,[11],2.51 µM
same,IC50,[12],63.1 µM
same,IC50,[13],0.316 µM
same,Selectivity ratio,[14],> 10
